Data from ChEMBL document CHEMBL4219100, “Discovery of selective EGFR modulator to inhibit L858R/T790M double mutants bearing a N-9-Diphenyl-9H-purin-2-amine scaffold” (Bioorg Med Chem, 2018).
Each block holds one compound with its values, some of them ahead of it.

Key:
NCI-H1975 = assay: Cytotoxicity against human NCI-H1975 cells expressing EGFR L858R/T790M double mutant after 72 hrs by MTT assay; type: functional, cell-based; details: NCI-H1975, 72 h
How it was run: (§1)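 Cells grown in MEM with 10% FBS; about 4×10^3 cells per well seeded and held 24 h at 37°C in 5% CO₂. Compounds then added and culture continued 72 h. MTT added ([…]) for 4 h at 37°C. Formazan dissolved in DMSO and absorbance read at 492 nm against 630 nm reference. Each compound tested three times per line; IC50 is the mean of at least three determinations.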

HT-29 = assay: Cytotoxicity against human HT-29 cells after 72 hrs by MTT assay; type: cell-based; details: HT-29, 72 h; how it was run: as §1
A549 = assay: Cytotoxicity against human A549 cells expressing wild-type EGFR/K-ras mutant after 72 hrs by MTT assay; type: cell-based; details: A549, 72 h; how it was run: as §1
Homo sapiens [1] = species on record: Homo sapiens; assay: Selectivity ratio of IC50 for human A549 cells expressing wild-type EGFR/K-Ras mutant to IC50 for human NCI-H1975 cells expressing EGFR L858R/T790M double mutant
[2] = target: Epidermal growth factor receptor (Homo sapiens, UniProt P00533, L858R/T790M); assay: Inhibition of recombinant human GST-tagged EGFR L858R/T790M double mutant cytoplasmic domain (668 to 1210 residues) expressed in baculovirus expression system using FAM-labelled peptide as substrate pretreated for 10 mins followed by substrate addition measured after 1 hr by mobility shift assay
Homo sapiens [3] = species on record: Homo sapiens; assay: Selectivity ratio of IC50 for recombinant human GST-tagged EGFR cytoplasmic domain (668 to 1210 residues) expressed in baculovirus expression system to IC50 for recombinant human GST-tagged EGFR L858R/T790M double mutant cytoplasmic domain (668 to 1210 residues) expressed in baculovirus expression system
How it was run: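 Caliper mobility-shift kinase assay in 50 mM HEPES pH 7.5, 0.0015% Brij35, 2 mM DTT. Five-point DMSO dilution series, in duplicate. Enzyme (EGFR form as appropriate) was preincubated with compound for 10 min at room temperature. FAM-labeled peptide plus ATP was added, then 1 h at 28°C. Stopped with EDTA buffer. Percent inhibition came from substrate conversion; ratio taken as WT IC50 over L858R/T790M IC50.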

[4] = target: Epidermal growth factor receptor (Homo sapiens, UniProt P00533, T790M); assay: Inhibition of recombinant human GST-tagged EGFR T790M mutant cytoplasmic domain (668 to 1210 residues) expressed in baculovirus expression system using FAM-labelled peptide as substrate pretreated for 10 mins followed by substrate addition measured after 1 hr by mobility shift assay
[5] = target: Epidermal growth factor receptor (Homo sapiens, UniProt P00533); assay: Inhibition of recombinant human GST-tagged EGFR cytoplasmic domain (668 to 1210 residues) expressed in baculovirus expression system using FAM-labelled peptide as substrate pretreated for 10 mins followed by substrate addition measured after 1 hr by mobility shift assay
Chain of Epidermal growth factor receptor (Homo sapiens, UniProt P00533) (P00533 whole entry, the tested form may be a part): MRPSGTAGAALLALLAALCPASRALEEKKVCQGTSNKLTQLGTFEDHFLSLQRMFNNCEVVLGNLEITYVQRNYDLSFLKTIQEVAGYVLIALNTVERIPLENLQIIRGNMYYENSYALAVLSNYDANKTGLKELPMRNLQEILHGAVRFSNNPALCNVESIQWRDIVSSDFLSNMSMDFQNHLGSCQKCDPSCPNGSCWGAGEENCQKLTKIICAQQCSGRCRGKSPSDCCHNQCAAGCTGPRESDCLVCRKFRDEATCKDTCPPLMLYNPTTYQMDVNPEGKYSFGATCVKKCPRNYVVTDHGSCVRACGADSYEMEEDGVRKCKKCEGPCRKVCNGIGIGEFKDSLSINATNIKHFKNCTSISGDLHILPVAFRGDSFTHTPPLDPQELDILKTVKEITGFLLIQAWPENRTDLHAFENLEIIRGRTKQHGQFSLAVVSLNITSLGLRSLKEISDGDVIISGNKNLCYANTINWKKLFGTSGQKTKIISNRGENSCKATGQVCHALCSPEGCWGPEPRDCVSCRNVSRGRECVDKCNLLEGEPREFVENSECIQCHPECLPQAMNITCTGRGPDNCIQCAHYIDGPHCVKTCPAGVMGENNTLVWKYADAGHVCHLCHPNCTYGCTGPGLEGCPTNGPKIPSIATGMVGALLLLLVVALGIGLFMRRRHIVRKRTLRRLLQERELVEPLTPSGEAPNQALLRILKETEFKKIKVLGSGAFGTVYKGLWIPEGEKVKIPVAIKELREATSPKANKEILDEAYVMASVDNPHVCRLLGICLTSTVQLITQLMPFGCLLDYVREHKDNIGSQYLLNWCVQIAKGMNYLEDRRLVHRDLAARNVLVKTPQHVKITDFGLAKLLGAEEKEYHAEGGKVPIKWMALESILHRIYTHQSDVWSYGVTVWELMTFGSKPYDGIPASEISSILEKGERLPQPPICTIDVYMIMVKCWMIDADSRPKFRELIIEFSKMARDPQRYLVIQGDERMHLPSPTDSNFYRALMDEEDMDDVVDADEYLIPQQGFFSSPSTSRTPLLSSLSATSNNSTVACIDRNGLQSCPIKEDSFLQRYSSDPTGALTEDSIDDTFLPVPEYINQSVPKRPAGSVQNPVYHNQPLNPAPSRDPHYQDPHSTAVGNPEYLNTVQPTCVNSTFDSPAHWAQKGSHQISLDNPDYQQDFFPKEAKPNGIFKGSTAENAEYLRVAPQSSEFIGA

Chain of Epidermal growth factor receptor (Homo sapiens, UniProt P00533, L858R/T790M) (P00533 25-1210 T790M/L858R limits assumed): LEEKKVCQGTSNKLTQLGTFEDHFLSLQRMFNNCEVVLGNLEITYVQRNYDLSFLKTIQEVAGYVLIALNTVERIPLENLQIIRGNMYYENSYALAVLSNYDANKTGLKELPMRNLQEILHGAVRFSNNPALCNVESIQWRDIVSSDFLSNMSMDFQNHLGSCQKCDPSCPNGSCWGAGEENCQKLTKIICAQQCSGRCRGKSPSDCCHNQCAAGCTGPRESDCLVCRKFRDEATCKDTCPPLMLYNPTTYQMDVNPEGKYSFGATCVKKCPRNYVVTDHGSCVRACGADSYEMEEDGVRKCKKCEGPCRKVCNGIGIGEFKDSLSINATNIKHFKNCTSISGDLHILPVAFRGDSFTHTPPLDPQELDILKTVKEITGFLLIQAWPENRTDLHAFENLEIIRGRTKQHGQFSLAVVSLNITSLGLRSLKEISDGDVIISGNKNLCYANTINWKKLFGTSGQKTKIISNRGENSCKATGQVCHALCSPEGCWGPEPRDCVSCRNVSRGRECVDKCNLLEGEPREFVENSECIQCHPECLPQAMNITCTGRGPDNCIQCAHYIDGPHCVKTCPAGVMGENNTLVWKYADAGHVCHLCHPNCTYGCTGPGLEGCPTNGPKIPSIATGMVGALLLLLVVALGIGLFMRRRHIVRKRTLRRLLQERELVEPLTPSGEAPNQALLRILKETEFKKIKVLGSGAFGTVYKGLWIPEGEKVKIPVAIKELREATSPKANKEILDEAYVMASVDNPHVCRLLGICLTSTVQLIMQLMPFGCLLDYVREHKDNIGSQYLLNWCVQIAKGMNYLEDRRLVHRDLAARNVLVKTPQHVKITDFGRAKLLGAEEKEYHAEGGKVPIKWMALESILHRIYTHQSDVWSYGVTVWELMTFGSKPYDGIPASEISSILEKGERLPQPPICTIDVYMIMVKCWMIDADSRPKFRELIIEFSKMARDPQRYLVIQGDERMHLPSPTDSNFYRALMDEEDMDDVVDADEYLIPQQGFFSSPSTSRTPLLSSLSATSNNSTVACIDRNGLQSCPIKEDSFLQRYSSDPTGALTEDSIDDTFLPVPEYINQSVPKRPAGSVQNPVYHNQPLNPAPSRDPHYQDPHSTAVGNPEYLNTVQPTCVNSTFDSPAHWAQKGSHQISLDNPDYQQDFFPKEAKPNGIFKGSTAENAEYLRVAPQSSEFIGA

Structure (SMILES): C=CC(=O)Nc1cc(Nc2ncc3[nH]c(=O)n(-c4ccc(I)cc4)c3n2)c(OC)cc1N1CCN(C)CC1
IC50 (NCI-H1975): 10400 nM | IC50 (HT-29): 39300 nM | IC50 (A549): 490 nM | Ratio IC50 (Homo sapiens [1]): < 1

Structure (SMILES): C=CC(=O)Nc1cc(Nc2ncc3nc(Nc4ccccc4)n(C)c3n2)c(OC)cc1N(C)CCN(C)C
IC50 ([2]; read-out: IC50): 2.7 nM | IC50 ([2]; read-out: pIC50 (converted)): 2.69 nM | IC50 (NCI-H1975): 38 nM | Ratio IC50 (Homo sapiens [3]): 8.3 | IC50 (HT-29): 8700 nM | IC50 [4]: 3.5 nM | IC50 (A549): 6080 nM | Ratio IC50 (Homo sapiens [1]): 160 | IC50 [5]: 22.4 nM

Structure (SMILES): C=CC(=O)Nc1cc(Nc2ncc3[nH]c(=O)n(-c4ccc(C(C)C)cc4)c3n2)c(OC)cc1N1CCOCC1
IC50 (NCI-H1975): 4040 nM | IC50 (HT-29): 1540 nM | IC50 (A549): 1170 nM | Ratio IC50 (Homo sapiens [1]): < 1

Structure (SMILES): C=CC(=O)Nc1cc(Nc2ncc3ncn(-c4ccc(I)cc4)c3n2)c(OC)cc1N1CCN(C)CC1
IC50 (NCI-H1975): 7320 nM | IC50 (HT-29): 20700 nM | IC50 (A549): 6310 nM | Ratio IC50 (Homo sapiens [1]): < 1

Structure (SMILES): C=CC(=O)Nc1cc(Nc2ncc3ncn(-c4ccc(I)cc4)c3n2)c(OC)cc1N(C)CCN(C)C
IC50 ([2]; read-out: IC50): 3.5 nM | IC50 (NCI-H1975): 76 nM | Ratio IC50 (Homo sapiens [3]): 4.9 | IC50 (HT-29): 9520 nM | IC50 [4]: 4.7 nM | IC50 (A549): 8710 nM | Ratio IC50 (Homo sapiens [1]): 115 | IC50 [5]: 17 nM

Structure (SMILES): C=CC(=O)Nc1cc(Nc2ncc3ncn(-c4ccc(Cl)cc4)c3n2)c(OC)cc1N(C)CCN(C)C
IC50 ([2]; read-out: IC50): 3.9 nM | IC50 (NCI-H1975): 85 nM | Ratio IC50 (Homo sapiens [3]): 7 | IC50 (HT-29): 7690 nM | IC50 [4]: 6.4 nM | IC50 (A549): 1860 nM | Ratio IC50 (Homo sapiens [1]): 30 | IC50 [5]: 15.6 nM

Structure (SMILES): C=CC(=O)Nc1cc(Nc2ncc3ncn(-c4ccc(C(C)C)cc4)c3n2)c(OC)cc1N1CCN(C)CC1
IC50 (NCI-H1975): 1930 nM | IC50 (HT-29): 7690 nM | IC50 (A549): 9250 nM | Ratio IC50 (Homo sapiens [1]): 5

Structure (SMILES): C=CC(=O)Nc1cc(Nc2ncc3[nH]c(=O)n(-c4ccc(I)cc4)c3n2)c(OC)cc1N(C)CCN(C)C
IC50 (NCI-H1975): 830 nM | IC50 (HT-29): 4820 nM | IC50 (A549): 1230 nM | Ratio IC50 (Homo sapiens [1]): 15

Structure (SMILES): C=CC(=O)Nc1cc(Nc2ncc3[nH]c(=O)n(-c4ccc(C(C)C)cc4)c3n2)c(OC)cc1N1CCN(C)CC1
IC50 (NCI-H1975): 2140 nM | IC50 (HT-29): 14300 nM | IC50 (A549): 2050 nM | Ratio IC50 (Homo sapiens [1]): 1

Structure (SMILES): C=CC(=O)Nc1cc(Nc2ncc3nc(Nc4ccccc4)n(C(C)C)c3n2)c(OC)cc1N(C)CCN(C)C
IC50 ([2]; read-out: IC50): 5.1 nM | IC50 (NCI-H1975): 46 nM | Ratio IC50 (Homo sapiens [3]): 8 | IC50 (HT-29): 4720 nM | IC50 (A549): 1420 nM | Ratio IC50 (Homo sapiens [1]): 31 | IC50 [5]: 41 nM

Structure (SMILES): C=CC(=O)Nc1cc(Nc2ncc3ncn(-c4ccc(C(C)C)cc4)c3n2)c(OC)cc1N1CCOCC1
IC50 (NCI-H1975): 5100 nM | IC50 (HT-29): 23000 nM | IC50 (A549): 4230 nM | Ratio IC50 (Homo sapiens [1]): < 1

Structure (SMILES): C=CC(=O)Nc1cc(Nc2ncc3ncn(-c4ccc(C(C)C)cc4)c3n2)c(OC)cc1N(C)CCN(C)C
IC50 ([2]; read-out: IC50): 4.2 nM | IC50 (NCI-H1975): 74 nM | Ratio IC50 (Homo sapiens [3]): 6 | IC50 (HT-29): 15300 nM | IC50 (A549): 14500 nM | Ratio IC50 (Homo sapiens [1]): 196 | IC50 [5]: 25 nM

Structure (SMILES): C=CC(=O)Nc1cc(Nc2nccc(-c3cn(C)c4ccccc34)n2)c(OC)cc1N(C)CCN(C)C [OSIMERTINIB]
IC50 (NCI-H1975): […] | IC50 (HT-29): 650 nM | IC50 (A549): 870 nM

Structure (SMILES): C=CC(=O)Nc1cc(Nc2ncc3ncn(-c4ccc(I)cc4)c3n2)c(OC)cc1N1CCOCC1
IC50 (NCI-H1975): 29800 nM | IC50 (HT-29): 35100 nM | IC50 (A549): 1520 nM | Ratio IC50 (Homo sapiens [1]): < 1

Structure (SMILES): C=CC(=O)Nc1cc(Nc2ncc3ncn(-c4ccc(F)c(Br)c4)c3n2)c(OC)cc1N(C)CCN(C)C
IC50 ([2]; read-out: IC50): 2.3 nM | IC50 (NCI-H1975): 35 nM | Ratio IC50 (Homo sapiens [3]): 4.3 | IC50 (HT-29): 3640 nM | IC50 (A549): 3020 nM | Ratio IC50 (Homo sapiens [1]): 86 | IC50 [5]: 10 nM

Structure (SMILES): C=CC(=O)Nc1cc(Nc2ncc3[nH]c(=O)n(-c4ccc(I)cc4)c3n2)c(OC)cc1N1CCOCC1
IC50 (NCI-H1975): 4310 nM | IC50 (HT-29): 19600 nM | IC50 (A549): 18500 nM | Ratio IC50 (Homo sapiens [1]): 4

Structure (SMILES): C=CC(=O)Nc1cc(Nc2ncc3ncn(-c4ccc(F)cc4)c3n2)c(OC)cc1N(C)CCN(C)C
IC50 ([2]; read-out: IC50): 3.2 nM | IC50 (NCI-H1975): 61 nM | Ratio IC50 (Homo sapiens [3]): 5.6 | IC50 (HT-29): 12000 nM | IC50 [4]: 5.8 nM | IC50 (A549): 420 nM | Ratio IC50 (Homo sapiens [1]): 7 | IC50 [5]: 18.2 nM

Now from value to compound, other results behind:

Ratio IC50 (Homo sapiens [1]): 8
Structure (SMILES): C=CC(=O)Nc1cc(Nc2ncc3ncn(-c4ccc(Br)cc4)c3n2)c(OC)cc1N(C)CCN(C)C
IC50 (NCI-H1975): 140 nM | IC50 (HT-29): 1460 nM | IC50 (A549): 1150 nM

Ratio IC50 (Homo sapiens [1]): 7
Structure (SMILES): C=CC(=O)Nc1cc(Nc2ncc3ncn(-c4ccc(Cl)cc4Cl)c3n2)c(OC)cc1N(C)CCN(C)C
IC50 (NCI-H1975): 1610 nM | IC50 (HT-29): 20600 nM | IC50 (A549): 11200 nM

Ratio IC50 (Homo sapiens [1]): 9
Structure (SMILES): C=CC(=O)Nc1cc(Nc2ncc3ncn(C4CCCC4)c3n2)c(OC)cc1N(C)CCN(C)C
IC50 (NCI-H1975): 330 nM | IC50 (HT-29): 20800 nM | IC50 (A549): 2900 nM

Ratio IC50 (Homo sapiens [1]): 58
Structure (SMILES): C=CC(=O)Nc1cc(Nc2ncc3ncn(-c4ccccc4)c3n2)c(OC)cc1N(C)CCN(C)C
IC50 (NCI-H1975): 110 nM | IC50 (HT-29): 8080 nM | IC50 (A549): 580 nM

Ratio IC50 (Homo sapiens [1]): 7
Structure (SMILES): C=CC(=O)Nc1cc(Nc2ncc3ncn(-c4ccccc4Cl)c3n2)c(OC)cc1N(C)CCN(C)C
IC50 (NCI-H1975): 1710 nM | IC50 (HT-29): 11300 nM | IC50 (A549): 12600 nM

Ratio IC50 (Homo sapiens [1]): 42
Structure (SMILES): C=CC(=O)Nc1cc(Nc2ncc3ncn(-c4ccc(OC)cc4)c3n2)c(OC)cc1N(C)CCN(C)C
IC50 (NCI-H1975): 160 nM | IC50 (HT-29): 1740 nM | IC50 (A549): 3330 nM

Ratio IC50 (Homo sapiens [1]): 1
Structure (SMILES): C=CC(=O)Nc1cc(Nc2ncc3ncn(-c4ccccc4Br)c3n2)c(OC)cc1N(C)CCN(C)C
IC50 (NCI-H1975): 1800 nM | IC50 (HT-29): 16200 nM | IC50 (A549): 2090 nM

Ratio IC50 (Homo sapiens [1]): 35
Structure (SMILES): C=CC(=O)Nc1cc(Nc2ncc3ncn(-c4ccc(F)c(Cl)c4)c3n2)c(OC)cc1N(C)CCN(C)C
IC50 (NCI-H1975): 100 nM | IC50 (HT-29): 1610 nM | IC50 (A549): 5190 nM

Ratio IC50 (Homo sapiens [1]): < 1
Structure (SMILES): C=CC(=O)Nc1cc(Nc2ncc3ncn(-c4ccccc4F)c3n2)c(OC)cc1N(C)CCN(C)C
IC50 (NCI-H1975): 6720 nM | IC50 (HT-29): 9750 nM | IC50 (A549): 5820 nM

Ratio IC50 (Homo sapiens [1]): 16
Structure (SMILES): C=CC(=O)Nc1cc(Nc2ncc3ncn(-c4ccc(CC)cc4)c3n2)c(OC)cc1N(C)CCN(C)C
IC50 (NCI-H1975): 130 nM | IC50 (HT-29): 8180 nM | IC50 (A549): 1970 nM

Ratio IC50 (Homo sapiens [1]): 3
Structure (SMILES): C=CC(=O)Nc1cc(Nc2ncc3nc(Nc4ccccc4)n(C4CCCC4)c3n2)c(OC)cc1N(C)CCN(C)C
IC50 (NCI-H1975): 230 nM | IC50 (HT-29): 11400 nM | IC50 (A549): 780 nM

Ratio IC50 (Homo sapiens [1]): 3
Structure (SMILES): C=CC(=O)Nc1cc(Nc2ncc3ncn(-c4ccc(C)cc4)c3n2)c(OC)cc1N(C)CCN(C)C
IC50 (NCI-H1975): 140 nM | IC50 (HT-29): 9230 nM | IC50 (A549): 360 nM
